Activity calls are given as the source filed them. No cut-off for these calls is given here.
Columns and labels:
[1] = tested on: Mycobacterium tuberculosis variant bovis; experiment: Antimycobacterial activity against Mycobacterium bovis BCG ATCC 35734 assessed as increase in ROS level at 0.175 to 0.64 uM incubated for 2 hrs by CellROX green reagent fluorescence assay; format: functional, organism-based; details: dose 0.175-0.64 µM, DDE = dose-dependent effect
In short: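 CellROX Green then added to 10 μM final, followed by 30 min at 37°C in the dark. Readout is green fluorescence (Ex 485/Em 520 nm) normalized to OD600. Naphthoquinone positive control, INH negative control.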

[2] = tested on: Mycobacterium tuberculosis variant bovis; experiment: Induction of oxidative stress Mycobacterium bovis BCG ATCC 35734 expressing pfurA-RFP assessed as activation of pfurA at 0.5 to 2 times MIC90 measured after 24 hrs by fluorescence assay; format: functional, organism-based
In short: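 BCG carrying an integrated pfurA-mCherry reporter (kanamycin-selected). […] Red fluorescence (Ex 587/Em 630 nm) normalized to OD600. INH negative control.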

[3] = tested on: Mycobacterium tuberculosis variant bovis; experiment: Bactericidal activity against Mycobacterium bovis BCG ATCC 35734 assessed as reduction on colony forming unit at 15 uM measured upto 14 days by time killing assay; format: functional, organism-based; details: time <= 14.0 day
[4] = tested on: Mycobacterium tuberculosis variant bovis; experiment: Antimycobacterial activity against Mycobacterium bovis BCG ATCC 35734 assessed as inhibition of bacterial growth by two-fold serial broth dilution method; format: functional
In short: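 BCG grown at 37°C in 7H9 broth with 0.05% Tween-80, 0.5% glycerol and 10% ADC. Broth dilution method. MIC50/MIC90 are the concentrations giving 50%/90% growth inhibition versus untreated drug-free controls.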

[5] = tested on: Mycobacterium tuberculosis variant bovis; experiment: Bactericidal activity against Mycobacterium bovis BCG ATCC 35734 assessed as reduction on colony forming unit at 5 uM measured after 8 days by time killing assay; format: functional, organism-based; details: time 8.0 day

SMILES	Activity [1]	Activity [2]	further results
CCCCCCCCn1c2c([n+](CCCC)c1C)C(=O)c1ccccc1C2=O.[Br-]	Dde	Active	
NNC(=O)c1ccncc1			Activity [3]: Active
Cc1nc2c(n1CCCCCCCCCCC[P+](c1ccccc1)(c1ccccc1)c1ccccc1)C(=O)c1ccccc1C2=O			MIC90 [4]: 0.8 µM
CCCCn1c2c([n+](C3CCC4(CCCCC4)CC3)c1C)C(=O)c1ccccc1C2=O.[Br-]	Dde	Active	
Cc1nc2c(n1CCCCCCCCC[P+](c1ccccc1)(c1ccccc1)c1ccccc1)C(=O)c1ccccc1C2=O			Activity [5]: Active

— ChEMBL document CHEMBL5104224, “Alkyltriphenylphosphonium turns naphthoquinoneimidazoles into potent membrane depolarizers against mycobacteria” (RSC Med Chem, 2022)
